Assay results gathered from unrelated publications.
Protocols differ between the studies behind these lines.
Target: MAP kinase-interacting serine/threonine-protein kinase 1 (MKNK1, Homo sapiens, UniProt Q9BUB5)

| SMILES | observed | action | technique | tested at | endpoint | value |
| --- | --- | --- | --- | --- | --- | --- |
| CN(c1ncccc1CNc1nc(Nc2ccc3c(c2)CC(=O)N3)ncc1C(F)(F)F)S(C)(=O)=O | enzyme activity | inhibitor |  | 1 µM | inhibition | 3.8% |
| CC(C)(O)[C@H]1CC[C@H](Nc2ccc3ncc(-c4cccc(C(F)(F)F)c4)n3n2)CC1 | enzyme activity | inhibitor |  | 1 µM | remaining activity | 73.7% |
| O=C1NC(=O)c2cc(Nc3ccc(F)cc3)c(Nc3ccc(F)cc3)cc21 | cell-free assay |  |  | 0.5 µM | remaining signal | 103% |
| Cc1nccc(COC(=O)N2C[C@@H]3[C@@H](CNC(=O)c4ccc5[nH]nnc5c4)[C@@H]3C2)n1 | cell-free assay |  | competition with immobilised ligand | 1 µM | remaining binding | 91% |
| COc1cc(Nc2cnc(C#N)c(O[C@H](C)CN(C)C)n2)ncc1-c1cnn(C)c1 | enzyme activity | inhibitor | radiometric | 1 µM | remaining activity | 94% |
| Nc1nc(NC2CCCCC2)sc1C(=O)c1ccccc1 | enzyme activity | inhibitor |  | 10 µM | remaining activity | 105% |
| O=C1Nc2ccc(Cl)cc2C1=Cc1cc(Cl)c(O)c(Cl)c1 | cell-free assay |  |  | 0.5 µM | remaining signal | 103% |
| CN(C)c1ncnc(-c2ccc3nc(Nc4cc(CN5CCN(C(=O)CC(F)(F)F)CC5)ccn4)[nH]c3c2)c1Cl | cell-free assay |  | competition with immobilised ligand | 1 µM | remaining binding | 62% |
| Oc1cccc(-c2nc(N3CCOCC3)c3oc4ncccc4c3n2)c1 | enzyme activity | inhibitor |  | 10 µM | remaining activity | 97% |
| FC(F)(F)c1ccc2c(c1)nc(-c1cccnc1)n2C1CC1 | cell-free assay |  | competition with immobilised ligand | 1 µM | remaining binding | 100% |
| CC[C@H](CO)Nc1nc(NCc2ccccc2)c2ncn(C(C)C)c2n1 | cell-free assay |  |  | 0.5 µM | remaining signal | 96.4% |
| CCS(=O)(=O)c1cc2cc(C[C@](O)(CC(C)(C)c3ccc(F)cc3C(N)=O)C(F)(F)F)[nH]c2cn1 | cell-free assay |  | competition with immobilised ligand | 1 µM | remaining binding | 97% |
| O=C(Nc1cnn(-c2csc(C(=O)NC3COC3)c2)c1)Nc1c(F)cccc1Cl | enzyme activity | inhibitor |  | 5 µM | remaining activity | 103% |
| Cc1nc(C2CCN(C(=O)c3ccc(OC(F)(F)F)cc3N)CC2)c2ncc(N3CCN(C)CC3)cc2n1 | cell-free assay |  | competition with immobilised ligand | 1 µM | remaining binding | 100% |
| COc1cc2ncnc(Nc3ccc(Oc4ccccc4)c(C)c3C)c2cc1OC | enzyme activity | inhibitor |  | 1 µM | inhibition | -6% |
| Nc1ncnc2occ(-c3ccc(NC(=O)Nc4cc(C(F)(F)F)ccc4F)cc3)c12 | cell-free assay | inhibitor |  | 20 µM | remaining signal | 0% |
| COc1cc(/C=C/C(=O)CC(=O)/C=C/c2ccc(O)c(OC)c2)ccc1O | enzyme activity | inhibitor |  | 1 µM | activity vs control | 112% |
| CC(C)(C)c1nc(-c2cccc(NS(=O)(=O)c3c(F)cccc3F)c2F)c(-c2ccnc(N)n2)s1 | enzyme activity | inhibitor | radiometric | 1 µM | remaining activity | 128% |
| Cn1nc(C(=O)NCc2ccc(C(=O)O)cc2)cc1-c1ccc2[nH]ccc2c1 | cell-free assay |  | competition with immobilised ligand | 0.1 µM | remaining binding | 100% |
| FC(F)(F)Oc1cccc(-c2cnc3ccc(-c4ccncc4)nn23)c1 | enzyme activity | inhibitor | radiometric | 1 µM | activity vs control | 75% |
| O=C(CSc1nc2nccnc2c(=O)n1CCc1ccccc1)Nc1nccs1 | enzyme activity | inhibitor |  | 10 µM | inhibition | 1% |
| CNC(=O)c1ccc(Nc2ncc(C(F)(F)F)c(NCc3nccnc3N(C)S(C)(=O)=O)n2)cc1 | cell-free assay |  | competition with immobilised ligand | 0.1 µM | remaining binding | 83% |
